Reference: ChEMBL document CHEMBL2417469, “Synthesis of novel analogs of 2-pyrazoline obtained from [(7-chloroquinolin-4-yl)amino]chalcones and hydrazine as potential antitumor and antimalarial agents” (Eur J Med Chem, 2013)

Tests used:
NCI-H322M = assay: Cytotoxicity against human NCI-H322M cells after 48 hrs by SRB assay; type: functional
Procedure, shortened: (§1)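 NCI 60-cell-line screen. Cells preincubated 24 h at 37 °C, 5% CO2; time-zero plates TCA-fixed. Compounds dissolved in DMSO and tested at five concentrations (100, 10, 1.0, 0.1, 0.01 µM) for 48 h continuous exposure. Adherent cells fixed with cold TCA (10% final), then SRB stained; absorbance at 515 nm. GI50, TGI and LC50 calculated from growth relative to time-zero and untreated controls.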

HT-29 = assay: Cytotoxicity against human HT-29 cells after 48 hrs by SRB assay; type: functional; details: HT-29, 48 h; procedure, shortened: as §1
SK-MEL-28 = assay: Cytotoxicity against human SK-MEL-28 cells after 48 hrs by SRB assay; type: functional; details: SK-MEL-28, 48 h; for CC50: read-out: LC50 (the source's name); procedure, shortened: as §1
SK-OV-3 = assay: Cytotoxicity against human SKOV3 cells after 48 hrs by SRB assay; type: functional; details: SK-OV-3, 48 h; procedure, shortened: as §1
A498 = assay: Cytotoxicity against human A498 cells after 48 hrs by SRB assay; type: functional; details: A498, 48 h; for CC50: read-out: LC50 (the source's name); procedure, shortened: as §1
CAKI-1 = assay: Cytotoxicity against human Caki1 cells after 48 hrs by SRB assay; type: functional; details: CAKI-1, 48 h; procedure, shortened: as §1
HCT-15 = assay: Cytotoxicity against human HCT15 cells after 48 hrs by SRB assay; type: functional; details: HCT-15, 48 h; procedure, shortened: as §1
786-0 = assay: Cytotoxicity against human 786-0 cells after 48 hrs by SRB assay; type: functional; details: 786-0, 48 h; procedure, shortened: as §1
PC-3 = assay: Cytotoxicity against human PC3 cells after 48 hrs by SRB assay; type: functional; details: PC-3, 48 h; procedure, shortened: as §1
KM12 = assay: Cytotoxicity against human KM12 cells after 48 hrs by SRB assay; type: functional; details: KM12, 48 h; procedure, shortened: as §1
IGROV-1 = assay: Cytotoxicity against human IGROV1 cells after 48 hrs by SRB assay; type: functional; details: IGROV-1, 48 h; procedure, shortened: as §1
SK-MEL-5 = assay: Cytotoxicity against human SK-MEL-5 cells after 48 hrs by SRB assay; type: functional; details: SK-MEL-5, 48 h; procedure, shortened: as §1
MDA-MB-468 = assay: Cytotoxicity against human MDA-MB-468 cells after 48 hrs by SRB assay; type: functional; details: MDA-MB-468, 48 h; procedure, shortened: as §1
HCT-116 = assay: Cytotoxicity against human HCT116 cells after 48 hrs by SRB assay; type: functional; details: HCT-116, 48 h; procedure, shortened: as §1
Malme-3M = assay: Cytotoxicity against human MALME-3M cells after 48 hrs by SRB assay; type: functional; procedure, shortened: as §1
SF-295 = assay: Cytotoxicity against human SF295 cells after 48 hrs by SRB assay; type: functional; details: SF-295, 48 h; procedure, shortened: as §1
NCI/ADR-RES = assay: Cytotoxicity against human NCI/ADR-RES cells after 48 hrs by SRB assay; type: functional; details: for CC50: read-out: LC50 (the source's name); procedure, shortened: as §1
M14 = assay: Cytotoxicity against human M14 cells after 48 hrs by SRB assay; type: functional; details: M14, 48 h; for CC50: read-out: LC50 (the source's name); procedure, shortened: as §1
SR = assay: Cytotoxicity against human SR cells after 48 hrs by SRB assay; type: functional
Procedure, shortened: (§2)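 NCI 60-cell screen. Cells grew 24 h (37 °C, 5% CO2) before compound was added. Compounds were in DMSO and diluted in medium with gentamicin, then tested at five levels (100, 10, 1.0, 0.1, 0.01 µM) with 48 h continuous exposure. Adherent cells were fixed with TCA (10% final) and stained with 0.4% SRB, absorbance read at 515 nm. A time-zero plate was included. LC50 is the concentration giving 50% loss of protein relative to time zero.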

LOX IMVI = assay: Cytotoxicity against human LOXIMVI cells after 48 hrs by SRB assay; type: functional; procedure, shortened: as §1
U-251 = assay: Cytotoxicity against human U251 cells after 48 hrs by SRB assay; type: functional; details: U-251, 48 h; for CC50: read-out: LC50 (the source's name); procedure, shortened: as §2
BT-549 = assay: Cytotoxicity against human BT549 cells after 48 hrs by SRB assay; type: functional; details: BT-549, 48 h; procedure, shortened: as §1
OVCAR-8 = assay: Cytotoxicity against human OVCAR8 cells after 48 hrs by SRB assay; type: functional; details: OVCAR-8, 48 h; procedure, shortened: as §1
MOLT-4 = assay: Cytotoxicity against human MOLT4 cells after 48 hrs by SRB assay; type: functional; details: MOLT-4, 48 h; procedure, shortened: as §1
COLO 205 = assay: Cytotoxicity against human COLO205 cells after 48 hrs by SRB assay; type: functional; details: COLO 205, 48 h; procedure, shortened: as §1
[1] = Toxicity in RBC (unknown origin) assessed as hemolysis after 48 hrs at 20 to 80 ug/ml by spectrophotometry; type: cell-based, Erythrocyte; details: red blood cells (RBC); read-out: Activity
Procedure, shortened: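 Red blood cells at 5% hematocrit in RPMI 1640 exposed to 20, 40 and 80 µg/mL for 48 h at 37 °C; free hemoglobin read spectrophotometrically at 542 nm.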

K562 = assay: Cytotoxicity against human K562 cells after 48 hrs by SRB assay; type: functional; details: K562, 48 h; procedure, shortened: as §1

## O=CN1N=C(c2ccc(Nc3ccnc4cc(Cl)ccc34)cc2)CC1c1ccc(Cl)cc1 (centres undefined)
NCI-H322M
  GI50: > 100 µM
  LC50 (50% lethal concentration): > 100 µM
HT-29
  GI50: 0.41 µM
  LC50: > 100 µM
SK-MEL-28
  GI50: 0.76 µM
  CC50: > 100 µM
SK-OV-3
  GI50: 0.57 µM
  LC50 (concentration killing 50% of cells): > 100 µM
A498
  GI50: > 100 µM
  CC50: > 100 µM
CAKI-1
  GI50: 0.41 µM
  LC50: > 100 µM
HCT-15
  GI50: 0.58 µM
  LC50 (concentration killing 50% of cells relative to time zero): > 100 µM
786-0
  GI50: 0.91 µM
  LC50: > 100 µM
PC-3
  GI50: 0.48 µM
  LC50: > 100 µM
KM12
  GI50: 0.54 µM
  LC50 (concentration killing 50% of cells): > 100 µM
IGROV-1
  GI50: 5.01 µM
  LC50 (concentration killing 50% of cells relative to time zero): > 100 µM
SK-MEL-5
  GI50: 0.81 µM
  LC50 (concentration killing 50% of cells present at time zero): > 100 µM
MDA-MB-468
  GI50: 0.32 µM
  LC50: > 100 µM
HCT-116
  GI50: 0.5 µM
  LC50: > 100 µM
Malme-3M
  LC50: > 100 µM
SF-295
  GI50: 0.27 µM
  LC50: > 100 µM
NCI/ADR-RES
  GI50: 0.36 µM
  CC50: > 100 µM
M14
  GI50: 0.62 µM
  CC50: > 100 µM
SR
  GI50: 0.32 µM
  LC50: > 100 µM
LOX IMVI
  GI50: 0.6 µM
  LC50: > 100 µM
U-251
  GI50: 0.51 µM
  CC50: > 100 µM
BT-549
  GI50: 4.77 µM
  LC50 (50% net cell kill vs time zero): > 100 µM
OVCAR-8
  GI50: 3.22 µM
  LC50 (50% net cell kill): > 100 µM
MOLT-4
  GI50: 0.53 µM
  LC50: > 100 µM
COLO 205
  GI50: 2.4 µM
  LC50: > 100 µM

## O=CN1N=C(c2ccc(Nc3ccnc4cc(Cl)ccc34)cc2)CC1c1ccccc1 (centres undefined)
HT-29
  GI50: 3.21 µM
  LC50: > 100 µM
SK-MEL-28
  GI50: 8.35 µM
  CC50: > 100 µM
SK-OV-3
  GI50: 11.3 µM
  LC50 (concentration killing 50% of cells): > 100 µM
A498
  GI50: 1.3 µM
  CC50: > 100 µM
CAKI-1
  GI50: 3.82 µM
  LC50: > 100 µM
HCT-15
  GI50: 2.54 µM
  LC50 (concentration killing 50% of cells relative to time zero): > 100 µM
786-0
  GI50: 3.36 µM
  LC50: 98.4 µM
PC-3
  GI50: 4.76 µM
  LC50: > 100 µM
KM12
  GI50: 3.41 µM
  LC50 (concentration killing 50% of cells): > 100 µM
IGROV-1
  GI50: 9.36 µM
  LC50 (concentration killing 50% of cells relative to time zero): > 100 µM
SK-MEL-5
  GI50: 1.38 µM
  LC50 (concentration killing 50% of cells present at time zero): 11.2 µM
[1]
  hemolysis at 48 h: 3.8%
MDA-MB-468
  GI50: 0.98 µM
  LC50: 10 µM
HCT-116
  GI50: 3.58 µM
  LC50: > 100 µM
Malme-3M
  GI50: 4.21 µM
  LC50: > 100 µM
SF-295
  GI50: 2.41 µM
  LC50: > 100 µM
NCI/ADR-RES
  GI50: 2.69 µM
  CC50: > 100 µM
M14
  GI50: 4.12 µM
  CC50: > 100 µM
SR
  GI50: 1.77 µM
  LC50: > 100 µM
LOX IMVI
  GI50: 1.61 µM
  LC50: 6.88 µM
U-251
  GI50: 3.12 µM
  CC50: > 100 µM
BT-549
  GI50: 3.81 µM
  LC50 (50% net cell kill vs time zero): 53.8 µM
OVCAR-8
  GI50: 4.53 µM
  LC50 (50% net cell kill): > 100 µM
MOLT-4
  GI50: 2.28 µM
  LC50: > 100 µM
COLO 205
  GI50: 2.21 µM
  LC50: > 100 µM

## COc1cccc2c1C(=O)c1c(O)c3c(c(O)c1C2=O)C[C@@](O)(C(=O)CO)C[C@@H]3O[C@H]1C[C@H](N)[C@H](O)[C@H](C)O1 [DOXORUBICIN]
NCI-H322M
  GI50: 0.54 µM
HT-29
  GI50: 0.12 µM
SK-MEL-28
  GI50: 0.21 µM
  CC50: 15.9 µM
SK-OV-3
  GI50: 0.22 µM
K562
  GI50: 0.19 µM
A498
  GI50: 0.1 µM
  CC50: 1.9 µM
CAKI-1
  GI50: 0.95 µM
HCT-15
  GI50: 6.46 µM
786-0
  GI50: 0.13 µM
PC-3
  GI50: 0.32 µM
KM12
  GI50: 0.27 µM
IGROV-1
  GI50: 0.17 µM
SK-MEL-5
  GI50: 0.08 µM
MDA-MB-468
  GI50: 0.05 µM
HCT-116
  GI50: 0.08 µM
Malme-3M
  GI50: 0.12 µM
SF-295
  GI50: 0.1 µM
NCI/ADR-RES
  GI50: 7.16 µM
  CC50: 100 µM
M14
  GI50: 0.18 µM
  CC50: 4.05 µM
SR
  GI50: 0.03 µM
LOX IMVI
  GI50: 0.07 µM
U-251
  GI50: 0.04 µM
  CC50: 30.6 µM
BT-549
  GI50: 0.23 µM
OVCAR-8
  GI50: 0.1 µM
MOLT-4
  GI50: 0.03 µM
COLO 205
  GI50: 0.18 µM
